Tests used:
HaCaT [1] = experiment: Inhibition of PGE2 production in human HaCaT cells at 5 uM after 24 hrs by RIA; format: functional
[2] = Antiproliferative activity against human HaCaT cells assessed as [3H]thymidine incorporation at 5 uM after 24 hrs; format: cell-based
Neutrophil [3] = experiment: Inhibition of TPA-induced ROS production in human neutrophils at 5 uM by chemiluminescence; format: functional
HaCaT [4] = experiment: Cytotoxicity against human HaCaT cells assessed as plasma membrane integrity damage at 5 uM; format: cell-based
Procedure, shortened: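 Membrane damage in treated HaCaT keratinocytes was measured as LDH leakage into the culture medium, read as A550nm (mU), with compounds at 5 µM. Results are mean ± SEM; ANOVA followed by Dunnett's t-test.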

HaCaT [5] = experiment: Antiproliferative activity against human HaCaT cells assessed as [3H]thymidine incorporation after 24 hrs; format: cell-based
Procedure, shortened: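 HaCaT keratinocytes were grown in DMEM with 10% FCS, penicillin and streptomycin at 37 °C and 5% CO₂. Cells were seeded at 4 × 10⁴/well for 24 h, then the medium was replaced and compounds or vehicle (1% EtOH) added for 24 h. Cells were pulsed 6 h with methyl-³H-thymidine (1 µCi/mL), and incorporation was counted by scintillation. %I at 5 µM; IC₅₀ from ≥4 concentrations (n = 6); mean ± SEM.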

[6] = test system: Radical scavenging activity; experiment: Antioxidant activity assessed as DPPH free radical scavenging activity after 30 mins by assay in solution
Neutrophil [7] = experiment: Inhibition of TPA-induced ROS production in human neutrophils by chemiluminescence; format: functional, cell-based
HaCaT [8] = experiment: Inhibition of PGE2 production in human HaCaT cells after 24 hrs by RIA; format: functional, cell-based

IC50 [6] [nM] | IC50 (Neutrophil [7]) [nM] | SMILES | inhibition at 5 µM (HaCaT [1]) [%] | inhibition at 24 h, 5 µM [2] [%] | inhibition at 5 µM (Neutrophil [3]) [%] | Activity (HaCaT [4]) [%] | IC50 (HaCaT [5]) [nM] | IC50 (HaCaT [8]) [nM]
 |  | CC1=CCC[C@H]2[C@](C)(CC3=CC(=O)C=C(NCCc4c[nH]c5ccccc45)C3=O)[C@@H](C)CC[C@]12C | 47.1 | 33.3 | 25.2 |  |  | 
 |  | CC1=CCC[C@H]2[C@](C)(CC3=CC(=O)C(NCCc4c[nH]c5ccccc45)=CC3=O)[C@@H](C)CC[C@]12C | 50.4 | 36.7 | 26.7 |  |  | 
 |  | CNC1=CC(=O)C(C[C@]2(C)[C@@H](C)CC[C@]3(C)C(C)=CCC[C@@H]23)=CC1=O | 54.8 | 33.5 | 37.8 |  |  | 
 |  | O=C1c2c(O)cccc2Cc2cccc(O)c21 [ANTHRALIN] |  | 73.8 | 31.2 | 59 | 2900 | 
18000 | 3600 | CC1=CCC[C@H]2[C@](C)(Cc3cc(O)ccc3O)[C@@H](C)CC[C@]12C [AVAROL] | 4.9 | 18.9 | 71.7 |  |  | 
 | 1000 | COc1cc2ccc(=O)oc2c(O)c1O [FRAXETIN] |  |  | 76.4 |  |  | 
 |  | CS(=O)(=O)Nc1ccc([N+](=O)[O-])cc1OC1CCCCC1 [NS-398] | 93.8 |  |  |  |  | 10

From ChEMBL document CHEMBL1148217, “Potential antipsoriatic avarol derivatives as antioxidants and inhibitors of PGE(2) generation and proliferation in the HaCaT cell line” (J Nat Prod, 2004)
